Reference: ChEMBL document CHEMBL4402517, “Rational modification of Mannich base-type derivatives as novel antichagasic compounds: Synthesis, in vitro and in vivo evaluation” (Bioorg Med Chem, 2019)

What was measured:
[1] = Genotoxicity in Salmonella typhimurium TA1535 harboring pSK1002 assessed as survival at 0.063 mg/ml in absence of Sprague-Dawley rat liver S9 fraction metabolic activation by SOS/umu assay relative to control; assay type: toxicity; conditions: salmonella enterica subsp. enterica serovar typhimurium, read-out: Survival
Summary of the method: (§1)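 Survival of S. typhimurium TA1535/pSK1002 exposed to a range of compound concentrations with or without S9 mix in 96-well format. Survival percentage measured as the cytotoxicity arm of the SOS/umu test. Concentrations with survival ≥80% are counted as non-cytotoxic.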

[2] = Genotoxicity in Salmonella typhimurium TA1535 harboring pSK1002 assessed as survival at 0.004 mg/ml in absence of Sprague-Dawley rat liver S9 fraction metabolic activation by SOS/umu assay relative to control; assay type: toxicity; conditions: salmonella enterica subsp. enterica serovar typhimurium, read-out: Survival; summary of the method: as §1
[3] = Genotoxicity in Salmonella typhimurium TA1535 harboring pSK1002 assessed as survival at 0.25 mg/ml in presence of Sprague-Dawley rat liver S9 fraction metabolic activation by SOS/umu assay relative to control; assay type: toxicity, subcellular; conditions: salmonella enterica subsp. enterica serovar typhimurium, read-out: Survival; summary of the method: as §1
[4] = Genotoxicity in Salmonella typhimurium TA1535 harboring pSK1002 assessed as survival at 0.125 mg/ml in presence of Sprague-Dawley rat liver S9 fraction metabolic activation by SOS/umu assay relative to control; assay type: toxicity, subcellular; conditions: salmonella enterica subsp. enterica serovar typhimurium, read-out: Survival; summary of the method: as §1
[5] = Genotoxicity in Salmonella typhimurium TA1535 harboring pSK1002 assessed as survival at 0.063 mg/ml in presence of Sprague-Dawley rat liver S9 fraction metabolic activation by SOS/umu assay relative to control; assay type: toxicity, subcellular; conditions: salmonella enterica subsp. enterica serovar typhimurium, read-out: Survival; summary of the method: as §1
[6] = Genotoxicity in Salmonella typhimurium TA1535 harboring pSK1002 assessed as survival at 0.016 mg/ml in presence of Sprague-Dawley rat liver S9 fraction metabolic activation by SOS/umu assay relative to control; assay type: toxicity, subcellular; conditions: salmonella enterica subsp. enterica serovar typhimurium, read-out: Survival; summary of the method: as §1
[7] = Genotoxicity in Salmonella typhimurium TA1535 harboring pSK1002 assessed as umu gene induction at 1 mg/ml in absence of Sprague-Dawley rat liver S9 fraction metabolic activation by SOS/umu assay relative to control; assay type: toxicity; conditions: salmonella enterica subsp. enterica serovar typhimurium, read-out: FC
Summary of the method: (§2)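 umu induction in S. typhimurium TA1535/pSK1002, with or without S9 mix, in 96-well format. β-galactosidase read colorimetrically with ONPG substrate. Output given as relative units and induction factor (IF). The run is valid if positive controls reach IF ≥2. A compound counts as genotoxic at IF ≥2 at a concentration giving ≥80% bacterial survival.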

[8] = Genotoxicity in Salmonella typhimurium TA1535 harboring pSK1002 assessed as umu gene induction at 0.031 mg/ml in absence of Sprague-Dawley rat liver S9 fraction metabolic activation by SOS/umu assay relative to control; assay type: toxicity; conditions: salmonella enterica subsp. enterica serovar typhimurium, read-out: FC; summary of the method: as §2
[9] = Genotoxicity in Salmonella typhimurium TA1535 harboring pSK1002 assessed as umu gene induction at 0.008 mg/ml in absence of Sprague-Dawley rat liver S9 fraction metabolic activation by SOS/umu assay relative to control; assay type: toxicity; conditions: salmonella enterica subsp. enterica serovar typhimurium, read-out: FC; summary of the method: as §2
[10] = Genotoxicity in Salmonella typhimurium TA1535 harboring pSK1002 assessed as umu gene induction at 0.016 mg/ml in presence of Sprague-Dawley rat liver S9 fraction metabolic activation by SOS/umu assay relative to control; assay type: toxicity, subcellular; conditions: salmonella enterica subsp. enterica serovar typhimurium, read-out: FC; summary of the method: as §2
[11] = Genotoxicity in Salmonella typhimurium TA1535 harboring pSK1002 assessed as umu gene induction at 0.002 mg/ml in presence of Sprague-Dawley rat liver S9 fraction metabolic activation by SOS/umu assay relative to control; assay type: toxicity, subcellular; conditions: salmonella enterica subsp. enterica serovar typhimurium, read-out: FC; summary of the method: as §2
[12] = (§3) Toxicity in BALB/c mouse infected with Trypanosoma cruzi MHOM/Pe/2011/Arequipa;DTU 5 bloodstream trypomastigote assessed as decrease in serum creatine kinase muscle to brain ratio level in acute phase at 20 mg/kg/day, po administered for 5 consecutive days starting from day 8 post infection and measured on day 100 post infection by biochemical analysis relative to control; assay type: organism-based; parameters: scale not given: the % may be the effect or the level left; conditions: in vivo
Summary of the method: (§4)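 Female BALB/c mice (10–12 weeks, 14–20 g; groups of three) were infected i.p. with 5 × 10^5 Arequipa bloodstream trypomastigotes. Dosing was oral at 20 mg/kg/day for 5 days, from day 8 pi (acute) or day 70 pi (chronic), as a 2 mg/ml suspension in 5% DMSO/0.5% HPMC; controls received vehicle. Cyclophosphamide 200 mg/kg i.p. was given at day 80 pi. Serum was collected 2 days post-treatment and at necropsy by cardiac puncture and compared with infected untreated controls.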

[13] = as §3, with “change” for “decrease”, “total bilirubin” for “creatine kinase muscle to brain ratio”; assay type: organism-based; conditions: in vivo; summary of the method: as §4
[14] = (§5) Toxicity in BALB/c mouse infected with Trypanosoma cruzi MHOM/Pe/2011/Arequipa;DTU 5 bloodstream trypomastigote assessed as decrease in serum urea level in chronic phase at 20 mg/kg/day, po administered for 5 consecutive days starting from day 70 post infection and measured at day 76 post infection relative to control; assay type: organism-based; parameters: scale not given: the % may be the effect or the level left; conditions: in vivo; summary of the method: as §4
[15] = as §5, with “aspartate aminotransferase” for “urea”; assay type: organism-based; parameters: scale not given: the % may be the effect or the level left; conditions: in vivo; summary of the method: as §4
[16] = Toxicity in BALB/c mouse infected with Trypanosoma cruzi MHOM/Pe/2011/Arequipa;DTU 5 bloodstream trypomastigote assessed as decrease in serum total bilirubin level in chronic phase at 20 mg/kg/day administered for 5 consecutive days starting from […] post infection and measured after 2 days of treatment by biochemical analysis (reference value: 0.25 mg/dl ); assay type: organism-based; parameters: scale not given: the % may be the effect or the level left; conditions: in vivo, 48 h
[17] = as §5, with “change” for “decrease”, “alkaline phosphatase” for “urea”; assay type: organism-based; conditions: in vivo; summary of the method: as §4
[18] = Inhibition of Trypanosoma cruzi MHOM/Pe/2011/Arequipa;DTU 5 epimastigote Fe-SOD
Summary of the method: (§6)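 Fe-SOD excreted by exponentially growing T. cruzi Arequipa epimastigotes cultured in supplemented MTL at 28 °C. Protein quantified by Bradford. SOD activity measured by the Beyer–Fridovich method. IC50 from inhibition curves by nonlinear regression. Mean of three independent determinations ± standard deviation.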

[19] = molecular target: Superoxide dismutase [Cu-Zn] (Homo sapiens, UniProt P00441); assay: Inhibition of human erythrocyte CuZn-SOD
Summary of the method: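 Commercial human erythrocyte CuZn-SOD. Activity measured by the Beyer–Fridovich method, tested up to 50 µM.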

Trypanosoma cruzi [20] = assay: Inhibition of Trypanosoma cruzi MHOM/Pe/2011/Arequipa;DTU 5 epimastigote Fe-SOD at 6.3 uM relative to control; summary of the method: as §6
[21] = as §3, with “uric acid” for “creatine kinase muscle to brain ratio”; assay type: organism-based; parameters: scale not given: the % may be the effect or the level left; conditions: in vivo; summary of the method: as §4
Trypanosoma cruzi [22] = assay: Trypanocidal activity against Trypanosoma cruzi trypomastigote form infected in African green monkey Vero cells assessed as ratio of infected cells at 50 uM measured after 72 hrs by Giemsa staining based assay relative to control; assay type: functional
Summary of the method: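 Vero cells (1 × 10^4/well, on coverslips) were infected with trypomastigotes at MOI 10:1 for 24 h and washed three times with PBS. They were treated at 3.1, 6.25, 12.5, 25 and 50 µM for 72 h at 37 °C in 5% CO2. Infected cells were counted after Giemsa staining. Triplicates, two separate determinations.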

[23] = as §5, with “serum uric acid” for “serum urea”, “infection” for “infection and”, “measured on” for “measured at”, “day 100” for “day 76”; assay type: organism-based; parameters: scale not given: the % may be the effect or the level left; conditions: in vivo; summary of the method: as §4
[24] = as §5, with “serum lactate dehydrogenase” for “serum urea”, “infection” for “infection and”, “measured on” for “measured at”, “day 100” for “day 76”; assay type: organism-based; parameters: scale not given: the % may be the effect or the level left; conditions: in vivo; summary of the method: as §4

Superoxide dismutase [Cu-Zn], sequence (P00441 whole entry): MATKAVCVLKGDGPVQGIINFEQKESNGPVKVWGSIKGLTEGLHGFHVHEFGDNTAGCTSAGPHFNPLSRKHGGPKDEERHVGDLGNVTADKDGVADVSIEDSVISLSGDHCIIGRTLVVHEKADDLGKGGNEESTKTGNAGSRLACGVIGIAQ

In the case of O=C(CCN1CCN(c2ccc(Cl)cc2)CC1)c1ccc(O)cc1, the viability at 0.063 mg/ml [1] is reported as 125%, the viability at 0.004 mg/ml [2] is reported as 140% and the viability at 0.25 mg/ml [3] is reported as 138%. It also gave a viability at 0.125 mg/ml [4] of 113%, a viability at 0.063 mg/ml [5] of 86.7% and a viability at 0.016 mg/ml [6] of 106%. It also gave a fold induction at 1 mg/ml [7] of 0.12, a fold induction at 0.031 mg/ml [8] of 0.7 and a fold induction at 0.008 mg/ml [9] of 0.71. For the same compound, the fold induction at 0.016 mg/ml [10] was 0.84, the fold induction at 0.002 mg/ml [11] was 0.74 and the Activity [12] was “<= 20%”. For the same compound, the Activity [13] was > 10%, the Activity [14] was “<= 30%” and the Activity [15] was “<= 10%”. For the same compound, the Activity [16] was “<= 10%”, the Activity [17] was > 10% and the IC50 [18] was 3.9 µM. For the same compound, the IC50 [19] was > 50 µM and the inhibition (Trypanosoma cruzi [20]) was > 50%.
With O=C(Cn1ccnc1[N+](=O)[O-])NCc1ccccc1 [BENZNIDAZOLE] the Activity [21] was “<= 10%”, the Ratio (Trypanosoma cruzi [22]) was 18% and the Activity [13] was > 10%. The Activity [14] was “<= 20%”, the Activity [16] was “<= 10%” and the Activity [17] was > 10%. For the same compound, the Activity [23] was “<= 30%” and the Activity [24] was “<= 10%”.
For O=C(CCN1CCN(c2ccc(C(F)(F)F)cc2)CC1)c1ccc(O)cc1, the Activity [21] was “<= 30%”, the Ratio (Trypanosoma cruzi [22]) was 7% and the viability at 0.063 mg/ml [1] was 117%. It also gave a viability at 0.004 mg/ml [2] of 127%, a viability at 0.25 mg/ml [3] of 140% and a viability at 0.125 mg/ml [4] of 138%. The viability at 0.063 mg/ml [5] was 92.9%, the viability at 0.016 mg/ml [6] was 110% and the fold induction at 1 mg/ml [7] was 0.16. The fold induction at 0.031 mg/ml [8] was 0.66, the fold induction at 0.008 mg/ml [9] was 0.75 and the fold induction at 0.016 mg/ml [10] was 0.79. The fold induction at 0.002 mg/ml [11] was 0.89, the Activity [12] was “<= 30%” and the Activity [15] was “<= 10%”. The Activity [23] was “<= 10%”, the Activity [24] was “<= 30%” and the IC50 [18] was 4.3 µM. For the same compound, the IC50 [19] was > 50 µM and the inhibition (Trypanosoma cruzi [20]) was > 50%.
